From ChEMBL document CHEMBL4177709, “Design, synthesis and evaluation against Mycobacterium tuberculosis of azole piperazine derivatives as dicyclotyrosine (cYY) mimics” (Bioorg Med Chem, 2018)
Converted amounts (≈) assume the structure as drawn. The source made the active and inactive calls. The rule behind the calls is not given here.

Legend:
[1] = test system: Mycobacterium tuberculosis; experiment: Antibacterial activity against Mycobacterium tuberculosis H37Rv after 7 days by resazurin microtiter assay; type: functional; details: 168 h
In short: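 M. tuberculosis H37Rv grown at 37 °C in 7H9 with 10% OADC to mid-log (OD600 0.4-0.6), adjusted to McFarland no.1 and diluted 1:20. Compounds from DMSO stocks serially diluted in 7H9/OADC to final 0.39-100 µg/mL; rifampicin 0.004-1 µg/mL as control. After 7 days at 37 °C, 0.01% resazurin added; fluorescence (530/590 nm) read 24 h later.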

[2] = Binding affinity to Mycobacterium tuberculosis CYP121A1 by UV-visible spectrophotometric titration method
In short: (§1)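 Purified CYP121A1 (3-4 μM) titrated at 28 °C in 100 mM KPi, 200 mM KCl, 0.004% Triton X-100, pH 7.85, with small aliquots of ligand from DMSO stocks. UV-visible spectra recorded 250-800 nm. Difference spectra give peak-minus-trough absorbance change, plotted against [ligand]. Kd obtained by hyperbolic or Hill fit, averaged over triplicate titrations.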

[3] = test system: Mycobacterium tuberculosis; experiment: Binding affinity to Mycobacterium tuberculosis CYP121A1 assessed as red shift in heme soret peak up to 500 uM by UV-visible spectrophotometric titration method; in short: as §1
[4] = test system: Mycobacterium tuberculosis; experiment: Binding affinity to Mycobacterium tuberculosis CYP121A1 assessed as blue shift in heme soret peak up to 1750 uM by UV-visible spectrophotometric titration method; in short: as §1
[5] = test system: Mycobacterium tuberculosis; experiment: Binding affinity to Mycobacterium tuberculosis CYP121A1 assessed as red shift in heme soret peak up to 300 uM by UV-visible spectrophotometric titration method; in short: as §1
[6] = test system: Mycobacterium tuberculosis; experiment: Binding affinity to Mycobacterium tuberculosis CYP121A1 assessed as red shift in heme soret peak up to 250 uM by UV-visible spectrophotometric titration method; in short: as §1

O=C(Cn1cncn1)N1CCN(Cc2ccc(F)cc2)CC1 gave an MIC90 [1] greater than 100 µg/mL and a Kd [2] of 960 µM.
For COc1ccc(CN2CCN(CCCn3ccnc3)CC2=O)cc1, the MIC90 [1] was greater than 100 µg/mL, the Activity [3] was “Active” and the Kd [2] was 309 µM.
For O=C1CN(CCCn2ccnc2)CCN1Cc1ccc(Cl)cc1Cl, the MIC90 [1] was 100 µg/mL (≈ 272 µM) and the Kd [2] was 967 µM.
Work on COc1cc(CN2CCN(Cc3cc(OC)cc(OC)c3)C(Cn3ccnc3)C2)cc(OC)c1 (stereo not given) yielded an MIC90 [1] of 12.5 µg/mL (≈ 26.8 µM) and a Kd [2] of 1440 µM.
Work on O=C(Cn1ccnc1)N1CCN(Cc2ccc(F)cc2)CC1 yielded an MIC90 [1] greater than 100 µg/mL and a Kd [2] of 1140 µM.
With O=C(Cn1cncn1)N1CCN(Cc2ccc(Cl)cc2Cl)CC1 the MIC90 [1] was greater than 100 µg/mL, the Activity [4] was “Active” and the Kd [2] was 417 µM.
For O=C1CN(CCCn2ccnc2)CCN1Cc1ccc(F)cc1, the MIC90 [1] was greater than 100 µg/mL, the Activity [5] was “Active” and the Kd [2] was 226 µM.
For O=C1CN(CCCn2ccnc2)CCN1Cc1ccc(Cl)cc1, the Activity [6] was “Active”, the MIC90 [1] was greater than 100 µg/mL and the Kd [2] was 81.3 µM.
COc1ccc(CN2CCN(Cc3ccc(OC)cc3)C(Cn3cncn3)C2)cc1 (stereo not given) gave an MIC90 [1] of 100 µg/mL (≈ 245 µM) and a Kd [2] of 1300 µM.
Work on c1ccc(CN2CCN(Cc3ccccc3)C(Cn3cncn3)C2)cc1 (stereo not given) yielded an MIC90 [1] greater than 100 µg/mL and a Kd [2] of 1830 µM.
Compound c1ccc(CN2CCN(Cc3ccccc3)C(Cn3ccnc3)C2)cc1 (stereo not given) has an MIC90 [1] of 50 µg/mL (≈ 144 µM).
